# SR-BI DiI-HDL act = activators of SR-BI mediated DiI-HDL uptake, primary screen, ldlA[mSR-BI] CHO cells, DiI fluorescence; 3 h; 100 = double the neutral-control signal; activation, % at 12.5 µM; 320,000 tested, 0.096% active; AID 504775, 2011;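 active = mean replicate activation of at least 60% and every replicate at or above 60%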;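 note: 0% = median plate neutral-control signal and 100% = twice that signal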
#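 Assay system: LDL receptor-deficient CHO ldlA cells overexpressing murine SR-BI / Medium: BSA-supplemented, HEPES-buffered Ham's F12, pH 7.4 / Probe or stimulus: DiI-labelled HDL at 10 µg/mL final / Timing: compound with DiI-HDL co-incubation, 3 h at 37 °C / Technique: bottom-read cell fluorescence after medium removal, ex 550/em 595 nm / Measure: HDL uptake via cellular fluorescence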
# HIF activator = HIF pathway transcriptional activators, primary screen, cell-based, U2OS HRE-luciferase, luminescence; U2OS HRE-luciferase reporter; normalized: DMSO 0%, desferrioxamine 100%; activation, % at 7.5 µM (by protocol); 300,000 tested, 0.32% active; AID 1910, 2009;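 active = mean activation of at least 10% of the iron chelator positive control signal, with at least half of replicates also reaching 10%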
# AHR act = AHR activators, primary screen, cell-based, luminescence, luciferase reporter, human; Aryl hydrocarbon receptor (Homo sapiens), P35869; AHR-responsive luciferase reporter cells; activation, % at 5 µM; 320,000 tested, 2.5% active; in the data active = activation above about 47%;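 note: 0% = vehicle wells and 100% = reference agonist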
# GAA850 FXN act = FXN promoter activators, primary screen, cell-based, luciferase luminescence, HEK293 lucGAA850. HEK293 lucGAA850 FXN promoter luciferase reporter, 24 h; percent of 10 µM SAHA response. activation, % at 6 µM. 360,000 tested, 0.56% active;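 active = activation above the average of all compounds screened plus 3 SD, cutoff fixed separately per campaign, cut at about 7.5% in these data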;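 note: 0% = DMSO wells and 100% = 10 µM SAHA wells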
# SR-BI HDL uptake = inhibitors of SR-BI mediated HDL lipid uptake, primary screen, ldlA[mSR-BI] cells, fluorescence, single point. Scavenger receptor class B member 1 (Mus musculus), Q61009. inhibition, % at 12.5 µM. ldlA[mSR-BI] CHO cells, DiI-HDL uptake fluorescence, 3 h. 320,000 tested, 0.96% active. AID 488896, 2010;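 active = mean replicate inhibition of at least 70% and a set share of replicates each scoring 70 or more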;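 note: 0% = median of neutral control wells and 100% = median of positive control wells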
# ABCB6 inh MLPCN = ABCB6 transporter inhibitors, primary screen, K562-ABCB6 cells, flow cytometry, MLPCN library | ATP-binding cassette sub-family B member 6 (Homo sapiens), Q9NP58 | K562-ABCB6 porphyrin accumulation, 1 h; stronger effect = lower value | fluorescence ratio to DMSO, % at 10 µM | 360,000 tested, 0.19% active | AID 602162, 2011;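 active = fluorescence ratio to DMSO below 75%, the collection mean minus 3 SD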;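 note: signal is porphyrin accumulated inside mitochondria; 100% equals median channel fluorescence of DMSO control wells; lower ratio means ABCB6 inhibition with less porphyrin fluorescence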
# * hit, by the source's call; x = no result shown. Sampled rows, rich in hits. Any-hit rate of the full collection: about 3.9%.
SMILES,SR-BI DiI-HDL act,HIF activator,AHR act,GAA850 FXN act,SR-BI HDL uptake,ABCB6 inh MLPCN
Cc1ccc(S(=O)(=O)NCCN=Cc2ccc(N(C)C)cc2)cc1,7,0,-1,0,-7,106
O=c1[nH]c2ccccc2cc1-c1noc(-c2cccnc2)n1,0,0,73*,1,0,100
Cc1snc(S(=O)(=O)/C(C#N)=N/Nc2cccc(C(F)(F)F)c2)c1C#N,16,0,98*,3,-16,89
COc1cc(/C=C2\SC(=Nc3ccccc3)N(CCc3c[nH]c4ccccc34)C2=O)ccc1OC(C)C(=O)O (configuration not stated),-23,-1,15,0,23,73*
Cc1nnc(SCCC(=O)Nc2nc(-c3ccccc3)ns2)s1,-29,0,67*,2,29,100
CCC(=O)NC(c1cccs1)c1ccc2cccnc2c1O (configuration not stated),0,196*,2,-9,0,101
Cc1ccc2nc(SCC(=O)c3ccc4c(c3)OCO4)[nH]c2c1,-10,0,57*,1,10,98
CCn1c(Cn2nnc(-c3ccccc3)n2)nnc1SCC(=O)Nc1cccc(C)c1C,-76,0,-3,-2,76*,96
CCN(CC)c1ccc(/C=N/NC(=O)Cc2nnc(NC(=O)Nc3ccccc3)s2)cc1,-91,0,24,0,91*,115
CCOc1ccc(OCCSc2nnnn2C2CCCCC2)cc1,11,1,7,3,-11,102
COc1ccc(NCc2nc3ccccc3n2CCOc2ccccc2)cc1,11,1,2,5,-11,101
COC(=O)[C@]1(Cc2ccccc2)N[C@H](CN(C)C(=O)Nc2ccc(F)cc2)[C@@H]2C(=O)N(Cc3ccccc3)C(=O)[C@@H]21,-10,x,2,-7,10,93
Clc1ccccc1-c1nc(-c2ccccc2)n[nH]1,7,5,66*,7,-7,99
CCOC(=O)c1[nH]c2ccc(OCC)cc2c1CCCN1C(=O)c2ccccc2C1=O,-26,-1,2,0,26,94
COc1ccccc1N=NNc1ccc(S(=O)(=O)NC(C)=O)cc1,x,x,x,x,x,97
CC(=O)Nc1ccc(NS(=O)(=O)c2c(Cl)cccc2Cl)cc1,-10,1,4,0,10,90
Cc1ccc(NNC(=S)Nc2ccc(C(C)C)cc2)c(C)c1,-6,-2,66*,4,6,102
COc1cccc(/C=N/NC(=O)c2cc3c(OC)c(OC)ccc3[nH]2)c1OC,-58,1,x,-6,58,93
Cc1cccc(Nc2nc(-c3ccccc3)c(C(=O)Nc3cccnc3)s2)c1,-68,1,51*,2,68,99
COc1ccc(Nc2cc(Nc3ccc(OC)cc3)ncn2)cc1,16,0,4,-1,-16,101
O=C(Cn1cc([N+](=O)[O-])cn1)NCCc1c[nH]c2ccccc12,-15,x,-1,0,15,99
COc1ccccc1C(=O)Nc1nnc(-c2ccc3c(c2)CCCC3)o1,-13,0,52*,1,11,101
Nc1ccn(Cc2ccccc2F)n1,7,0,0,1,-7,104
CC(/C=C/c1ccccc1)=N\NC(N)=S,-77,3,1,1,77*,89
O=c1c(-c2ccco2)[n+]([O-])c2ccccc2n1OCc1c(F)cccc1F,-6,0,49*,1,6,107
Cc1cccc(-c2cc(C(=O)Nc3c(C)n(C)n(-c4ccccc4)c3=O)c3ccccc3n2)c1,-58,0,0,-4,58,101
Cc1cc(=O)[nH]c(/N=C(\N)Nc2ccc(SC(F)F)cc2)n1,9,0,68*,0,-9,99
O=c1cc(CSc2nnnn2-c2ccccc2)nc2sccn12,19,0,1,1,-19,96
Cc1ccc2c(c1)C1C=CCC1C(C(=O)O)N2 (configuration not stated),x,0,2,x,x,x
